Results of several laboratories.
Lines come from different studies, so protocols differ.
Target: Activin receptor type-1 (ACVR1, Homo sapiens, UniProt Q04771)
Residues used in one study (Q04771 1-509): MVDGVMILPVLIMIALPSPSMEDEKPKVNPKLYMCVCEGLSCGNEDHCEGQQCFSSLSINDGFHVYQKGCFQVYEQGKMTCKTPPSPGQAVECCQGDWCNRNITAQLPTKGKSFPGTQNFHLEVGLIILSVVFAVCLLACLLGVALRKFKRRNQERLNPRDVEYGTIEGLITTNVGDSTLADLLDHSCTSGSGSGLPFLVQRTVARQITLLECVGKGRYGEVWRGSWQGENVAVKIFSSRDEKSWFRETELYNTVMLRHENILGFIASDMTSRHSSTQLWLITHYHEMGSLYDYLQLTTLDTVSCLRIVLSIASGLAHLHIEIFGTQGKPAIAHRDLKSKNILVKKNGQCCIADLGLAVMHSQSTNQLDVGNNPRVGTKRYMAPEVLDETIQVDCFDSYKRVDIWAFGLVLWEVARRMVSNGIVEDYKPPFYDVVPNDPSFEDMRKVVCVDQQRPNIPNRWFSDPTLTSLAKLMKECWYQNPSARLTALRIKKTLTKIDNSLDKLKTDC

| SMILES | read-out | mode | technique | concentration | endpoint | result |
| --- | --- | --- | --- | --- | --- | --- |
| Cn1cc(Cl)c2c(Oc3c(F)cc(Nc4cc(Cl)nc(N)n4)cc3F)ccnc21 | cell-free assay | – | competition with immobilised ligand | 0.1 µM | remaining binding | 85% |
| CCN1CCC2(CC1)NC(=O)c1c(c3ccc(Cl)c(Cl)c3n1C)C2C#N (racemic) | thermal stability | – | DSF | 10 µM | ΔTm | -0.1 °C |
| CC(C)(C)c1nc2c(s1)c1nc(N)ncc1c1ccc(NS(=O)(=O)c3c(F)cccc3F)c(F)c12 | enzyme activity | inhibitor | radiometric | 1 µM | remaining activity | 79% |
| Cc1sc(C(=O)NC2COC2)cc1-n1cc(NC(=O)Nc2c(F)cccc2Cl)cn1 | enzyme activity | inhibitor | – | 10 µM | remaining activity | 108% |
| O=C(O)[C@H]1[C@H](Cn2nnc3ccccc3c2=O)CC[C@@H]1C(=O)c1ccc(OCCC2CCOCC2)cc1 | cell-free assay | – | competition with immobilised ligand | 1 µM | remaining binding | 100% |
| N#CC1c2c([nH]c3c(Cl)c(Cl)ccc23)C(=O)NC12CCCCC2 (racemic) | thermal stability | – | DSF | 10 µM | ΔTm | 0.1 °C |
| CC(=O)C1=C(C)N(c2cccc(C(F)(F)F)c2)C(=O)N[C@@H]1c1ccc(C#N)nc1 | cell-free assay | – | competition with immobilised ligand | 1 µM | remaining binding | 74.5% |
| CN1CC(Oc2cnc(C#N)cc2-c2ccn3nc(NC(=O)C4CC4)cc3c2)C1 | enzyme activity | inhibitor | – | 1 µM | inhibition | -8% |
| Oc1cccc(-c2nc(N3CCOCC3)c3oc4ncccc4c3n2)c1 | cell-free assay | – | – | 0.5 µM | remaining signal | 105% |
| Cc1ccc(C(=O)Nc2ccc(CN3CCN(C)CC3)c(C(F)(F)F)c2)cc1C#Cc1cnc2cccnn12 | cell-free assay | – | – | 23.5 nM | remaining signal | 100% |
| CC(C)(O)[C@H]1CC[C@H](Nc2ccc3ncc(-c4cccc(C(F)(F)F)c4)n3n2)CC1 | enzyme activity | inhibitor | – | 1 µM | remaining activity | 28.2% |
| CCOc1cc(-c2nncn2C)ccc1Nc1ncc2cc(C)nc(NCC(C)(C)C)c2n1 | cell-free assay | – | TR-FRET | 1 µM | inhibition | ≤ 15% |
| C#Cc1cccc(Nc2ncnc3cc(OCCOC)c(OCCOC)cc23)c1 | cell-free assay | – | – | 0.5 µM | remaining signal | 101% |
| Cn1c2c(Cl)c(Cl)ccc2c2cc(N)[nH]c(=O)c21 | thermal stability | – | DSF | 10 µM | ΔTm | 3.2 °C |
| O=C(NS(=O)(=O)c1ccc(NCC2CCOCC2)c([N+](=O)[O-])c1)c1ccc(N2CCN(Cc3ccc(C(F)(F)F)cc3-c3ccc(Cl)cc3)CC2)cc1Oc1cnc2[nH]ccc2c1 | cell-free assay | – | competition with immobilised ligand | 1 µM | remaining binding | 89% |
| N#CCCc1ccc2c(c1)-c1[nH]c3ccc([N+](=O)[O-])cc3c1CC(=O)N2 | cell-free assay | – | – | 0.5 µM | remaining signal | 58.8% |
| CC1=C(C#N)C(c2ccc3c(c2)c(NC(=O)c2ccccc2C)nn3C)C(C#N)=C(C)N1 | cell-free assay | – | competition with immobilised ligand | 1 µM | remaining binding | 99% |
| O=C1Nc2ccc(Cl)cc2C1=Cc1cc(Cl)c(O)c(Cl)c1 | cell-free assay | – | – | 0.5 µM | remaining signal | 130% |
| CC(C)CC(=O)N1CCc2nc(-c3ccc(Br)cc3)nc(N(C)Cc3ccccc3)c2C1 | cell-free assay | – | competition with immobilised ligand | 0.1 µM | remaining binding | 100% |
| Cn1c2c(c3ccc(Cl)c(Cl)c31)C(C#N)C(C)(C)NC2=O (centres unmarked) | thermal stability | – | DSF | 10 µM | ΔTm | 1.1 °C |
